Data: ChEMBL document CHEMBL1128448, “Synthesis and antifungal activity of new azole derivatives containing an N-acylmorpholine ring” (1995)
≈ marks a conversion by molar mass, not a printed value.

Experiments:
[1] = test system: Nannizzia gypsea; test: In vitro evaluation of minimum inhibitory concentration against Microsporum gypseum 22; format: functional
Method in brief: (§1)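 Stocks are 800 μg/mL in 50% ethanol. Each plate gets 10 μL of inoculum at 10^5 cfu/mL. Incubation at 25 °C, 48 h for yeasts and 120 h for dermatophytes and molds. Organisms are ATCC strains or clinical isolates.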

[2] = test system: Mus sp.; test: In vivo evaluation of % survival rate after peroral administration on 7th day at dose 1 mg/kg; format: functional; settings: route oral, 1 mg/kg
[3] = test system: Nakaseomyces glabratus; test: In vitro evaluation of minimum inhibitory concentration against Torulopsis glabrata 78; format: functional; method in brief: as §1
[4] = test system: Mus sp.; test: In vivo evaluation of % survival rate after peroral administration on 9th day at dose 2.5 mg/kg; format: functional; settings: Mus sp., po
[5] = test system: Candida tropicalis; test: In vitro evaluation of minimum inhibitory concentration against Candida tropicalis 2.11; format: functional; method in brief: as §1
[6] = test system: Mus sp.; test: In vivo evaluation of % survival rate after peroral administration on 5th day at dose 2.5 mg/kg; format: functional; settings: Mus sp., po
[7] = test system: Mus sp.; test: In vivo evaluation of % survival rate after peroral administration on 3rd day at dose 1 mg/kg; format: functional; settings: Mus sp., po
[8] = test system: Candida albicans; test: In vivo evaluation of minimum inhibitory concentration against Candida albicans 406; format: functional; settings: Candida albicans; read-out: MIC
Method in brief: (§2)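 Broth macrodilution MIC following NCCLS M27-P, in RPMI-1640 buffered with 0.165 M MOPS. Fluconazole was dissolved in water and other drugs in DMSO. C. parapsilosis ATCC 22019 served as the reference strain in every run. MIC was the lowest concentration giving turbidity at or below the 80% inhibition standard.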

[9] = test system: Aspergillus niger; test: In vitro evaluation of minimum inhibitory concentration against Aspergillus niger 18; format: functional; method in brief: as §1
[10] = test system: Microsporum canis; test: In vitro evaluation of minimum inhibitory concentration against Microsporum canis 47; format: functional; method in brief: as §1
[11] = test system: Kluyveromyces marxianus; test: In vitro evaluation of minimum inhibitory concentration against Candida pseudotropicalis 13; format: functional; method in brief: as §1
[12] = test system: Mus sp.; test: In vivo evaluation of % survival rate after peroral administration on 5th day at dose 1 mg/kg; format: functional; settings: Mus sp., po
[13] = test system: Pichia kudriavzevii; test: In vitro evaluation of minimum inhibitory concentration against Candida krusei 70; format: functional; method in brief: as §1
[14] = test system: Mus sp.; test: In vivo evaluation of % survival rate after peroral administration on 9th day at dose 1 mg/kg; format: functional; settings: route oral, 1 mg/kg
[15] = test system: Aspergillus flavus; test: In vitro evaluation of minimum inhibitory concentration against Aspergillus flavus 19; format: functional; method in brief: as §1
[16] = test system: Candida albicans; test: In vitro evaluation of minimum inhibitory concentration against Candida albicans 76; format: functional; method in brief: as §1
[17] = test system: Rhodotorula mucilaginosa; test: In vitro evaluation of minimum inhibitory concentration against Rhodotorula rubra 16; format: functional; method in brief: as §1
[18] = test system: Trichophyton benhamiae; test: In vitro evaluation of minimum inhibitory concentration against Trichophyton mentagrophytes 23; format: functional, Arthroderma benhamiae; method in brief: as §1
[19] = test system: Mus sp.; test: In vivo evaluation of % survival rate after peroral administration on 7th day at dose 2.5 mg/kg; format: functional; settings: Mus sp., po
[20] = test system: Trichophyton rubrum; test: In vitro evaluation of minimum inhibitory concentration against Trichophyton rubrum 90; format: functional; method in brief: as §1
[21] = test system: Meyerozyma guilliermondii; test: In vitro evaluation of minimum inhibitory concentration against Candida guilliermondii 26; format: functional; method in brief: as §1
[22] = test system: Aspergillus fumigatus; test: In vitro evaluation of minimum inhibitory concentration against Aspergillus fumigatus 33; format: functional; method in brief: as §1
[23] = test system: Candida albicans; test: In vivo evaluation of minimum inhibitory concentration against Candida albicans 60; format: functional; settings: Candida albicans; read-out: MIC; method in brief: as §2
[24] = test system: Mus sp.; test: In vivo evaluation of % survival rate after peroral administration on 3rd day at dose 2.5 mg/kg; format: functional; settings: Mus sp., po
[25] = test system: Candida parapsilosis; test: In vitro evaluation of minimum inhibitory concentration against Candida parapsilosis 61; format: functional; method in brief: as §1
[26] = test system: Candida albicans; test: […] Evaluation of minimum inhibitory concentration against Candida albicans 406; format: functional; method in brief: as §1
[27] = test system: Candida albicans; test: […] Evaluation of minimum inhibitory concentration against Candida albicans 60; format: functional; method in brief: as §1
[28] = Nannizzia gypsea, read-out: MIC
[29] = Nakaseomyces glabratus, read-out: MIC
[30] = Candida tropicalis, read-out: MIC
[31] = Aspergillus niger, read-out: MIC
[32] = Microsporum canis, read-out: MIC
[33] = Kluyveromyces marxianus, read-out: MIC
[34] = Pichia kudriavzevii, read-out: MIC
[35] = Aspergillus flavus, read-out: MIC
[36] = Candida albicans, read-out: MIC
[37] = Rhodotorula mucilaginosa, read-out: MIC
[38] = Trichophyton benhamiae, read-out: MIC
[39] = Trichophyton rubrum, read-out: MIC
[40] = Meyerozyma guilliermondii, read-out: MIC
[41] = Aspergillus fumigatus, read-out: MIC
[42] = Lodderomyces parapsilosis, read-out: MIC

SMILES	MIC [1, 28] [µg/mL]	MIC [3, 29] [µg/mL]	survival at 2.5 mg/kg [4] [%]	MIC [5, 30] [µg/mL]	survival at 2.5 mg/kg [6] [%]	MIC [8] [µg/mL]	MIC [9, 31] [µg/mL]	MIC [10, 32] [µg/mL]	MIC [11, 33] [µg/mL]	MIC [13, 34] [µg/mL]	MIC [15, 35] [µg/mL]	MIC [16, 36] [µg/mL]	MIC [17, 37] [µg/mL]	MIC [18, 38] [µg/mL]	survival at 2.5 mg/kg [19] [%]	MIC [20, 39] [µg/mL]	MIC [21, 40] [µg/mL]	MIC [22, 41] [µg/mL]	survival at 2.5 mg/kg [24] [%]	MIC [25, 42] [µg/mL]	other results
C[C@H]1N(C(=O)c2ccc(C(F)(F)F)cc2)CC(=O)O[C@@]1(Cn1cncn1)c1ccc(F)cc1F (racemic)	> 80	> 80	70	> 80	100	40 (≈ 83.3 µM)	> 80	> 80	80 (≈ 167 µM)	> 80	> 80	> 80	> 80	> 80	95	> 80	> 80	> 80	100	> 80	Survival [2]: 30%; survival at 1 mg/kg [7]: 95%; survival at 1 mg/kg [12]: 85%; Survival [14]: 0%; MIC [23]: 80 µg/mL (≈ 167 µM)
C[C@H]1N(C(=O)c2ccc(C(F)(F)F)cc2F)CC(=O)O[C@@]1(Cn1cncn1)c1ccc(F)cc1F (racemic)	> 80	> 80	90	80 (≈ 161 µM)	100	20 (≈ 40.1 µM)	> 80	> 80	80 (≈ 161 µM)	> 80	> 80	40 (≈ 80.3 µM)	> 80	> 80	100	> 80	> 80	> 80	100	80 (≈ 161 µM)	MIC [23]: 20 µg/mL (≈ 40.1 µM)
C[C@H]1N(C(=O)c2ccc(OCC(F)(F)C(F)F)cc2)CC(=O)O[C@@]1(Cn1cncn1)c1ccc(F)cc1F (racemic)	> 80	> 80	70	> 80	100	10 (≈ 18.4 µM)	> 80	> 80	80 (≈ 147 µM)	> 80	> 80	> 80	> 80	> 80	90	> 80	80 (≈ 147 µM)	> 80	100	80 (≈ 147 µM)	MIC [23]: 10 µg/mL (≈ 18.4 µM)
C[C@@H](NC(=O)c1ccc(C(F)(F)F)cc1)[C@](O)(Cn1cncn1)c1ccc(F)cc1F (racemic)			100		100										100				100		MIC [1]: >80 µg/mL; Survival [2]: 80%; MIC [3]: >80 µg/mL; MIC [5]: 80 µg/mL (≈ 182 µM); MIC [26]: 0.31 µg/mL (≈ 0.704 µM); MIC [9]: >80 µg/mL; MIC [10]: >80 µg/mL; MIC [11]: 40 µg/mL (≈ 90.8 µM); MIC [13]: >80 µg/mL; Survival [14]: 60%; MIC [15]: >40 µg/mL; MIC [16]: 80 µg/mL (≈ 182 µM); MIC [17]: 2.5 µg/mL (≈ 5.68 µM); MIC [18]: >80 µg/mL; MIC [20]: >40 µg/mL; MIC [21]: 2.5 µg/mL (≈ 5.68 µM); MIC [27]: 0.63 µg/mL (≈ 1.43 µM); MIC [22]: >80 µg/mL; MIC [25]: 20 µg/mL (≈ 45.4 µM)
CCC(C)n1ncn(-c2ccc(N3CCN(c4ccc(OC[C@H]5CO[C@](Cn6cncn6)(c6ccc(Cl)cc6Cl)O5)cc4)CC3)cc2)c1=O (some centres not stated) [ITRACONAZOLE]	80 (≈ 113 µM)	> 80		20 (≈ 28.3 µM)			> 80	80 (≈ 113 µM)	80 (≈ 113 µM)	1.25 (≈ 1.77 µM)	> 80	0.63 (≈ 0.893 µM)	> 80	> 80		0.63 (≈ 0.893 µM)	0.15 (≈ 0.213 µM)	0.15 (≈ 0.213 µM)		0.07 (≈ 0.0992 µM)	MIC [26]: < 0.03 µg/mL; MIC [27]: 0.07 µg/mL (≈ 0.0992 µM)
